Laboratory results published in ChEMBL document CHEMBL3124841, “Discovery of vinyl sulfones as a novel class of neuroprotective agents toward Parkinson's disease therapy” (J Med Chem, 2014).
The source made the active and inactive calls. The calls are words filed in the database; no cut-off is given here.

Key:
[1] = molecular target: T1, Nuclear factor erythroid 2-related factor 2 (Mus musculus) (UniProt Q60795); test: Induction of Nrf2-dependent GCLM gene expression in mouse CATH.a cells at 10 uM after 6 hrs by RT-PCR analysis relative to control; type: cell-based
T1 sequence (whole entry): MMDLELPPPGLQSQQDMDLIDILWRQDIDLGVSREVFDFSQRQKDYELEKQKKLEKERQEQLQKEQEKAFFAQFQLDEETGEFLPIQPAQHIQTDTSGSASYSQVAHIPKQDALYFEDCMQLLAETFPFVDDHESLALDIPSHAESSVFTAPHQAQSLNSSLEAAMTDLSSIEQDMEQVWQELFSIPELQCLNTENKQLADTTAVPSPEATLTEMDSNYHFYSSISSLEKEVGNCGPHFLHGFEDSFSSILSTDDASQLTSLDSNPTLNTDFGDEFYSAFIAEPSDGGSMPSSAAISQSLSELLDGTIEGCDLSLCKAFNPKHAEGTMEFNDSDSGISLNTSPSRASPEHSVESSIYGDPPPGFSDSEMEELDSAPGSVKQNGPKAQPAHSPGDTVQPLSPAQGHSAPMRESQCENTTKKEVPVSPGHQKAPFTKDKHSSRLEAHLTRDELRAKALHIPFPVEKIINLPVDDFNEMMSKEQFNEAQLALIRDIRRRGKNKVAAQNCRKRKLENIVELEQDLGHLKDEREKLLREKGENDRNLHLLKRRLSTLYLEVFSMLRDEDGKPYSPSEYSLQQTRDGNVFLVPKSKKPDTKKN
Procedure, shortened: (§1)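 CATH.a cells grown in RPMI 1640 with 8% horse serum and 4% FBS, exposed to graded concentrations for 6 h. mRNA analysed by RT-PCR with gene-specific primers, products run on 1% agarose gel, band densitometry normalized to GAPDH. At least duplicate cultures; fold induction versus untreated control ± SEM.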

[2] = molecular target: T1, Nuclear factor erythroid 2-related factor 2 (Mus musculus); test: Induction of Nrf2-dependent GCLC gene expression in mouse CATH.a cells at 2 uM after 6 hrs by RT-PCR analysis relative to control; type: cell-based; procedure, shortened: as §1
[3] = molecular target: T1, Nuclear factor erythroid 2-related factor 2 (Mus musculus); test: Induction of Nrf2-dependent HO1 protein expression in mouse CATH.a cells at 1 to 10 uM after 24 hrs by western blot analysis relative to control; type: cell-based
Procedure, shortened: (§2)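 Cells (CATH.a) exposed to graded concentrations for 24 h, lysed in RIPA buffer with protease inhibitors. Equal protein separated on 10% SDS gel, blotted; primary antibodies overnight at 4 °C, HRP secondary, chemiluminescence. Densitometry normalized to β-actin. At least duplicate cultures, fold of untreated control ± SEM.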

[4] = molecular target: T1, Nuclear factor erythroid 2-related factor 2 (Mus musculus); test: Induction of Nrf2-dependent NQO1 gene expression in mouse CATH.a cells at 10 uM after 6 hrs by RT-PCR analysis relative to control; type: cell-based; procedure, shortened: as §1
[5] = molecular target: T1, Nuclear factor erythroid 2-related factor 2 (Mus musculus); test: Induction of Nrf2-dependent NQO1 gene expression in mouse CATH.a cells at 1 uM after 6 hrs by RT-PCR analysis relative to control; type: cell-based; procedure, shortened: as §1
[6] = molecular target: T1, Nuclear factor erythroid 2-related factor 2 (Mus musculus); test: Induction of Nrf2-dependent NQO1 gene expression in mouse CATH.a cells after 6 hrs by RT-PCR analysis; type: cell-based; procedure, shortened: as §1
[7] = molecular target: T1, Nuclear factor erythroid 2-related factor 2 (Mus musculus); test: Activation of Nrf2 in mouse CATH.a cells assessed as increase in total Nrf2 protein level at 1 uM after 24 hrs by western blot analysis; type: cell-based
Procedure, shortened: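 CATH.a cells (RPMI 1640, 8% horse serum, 4% FBS, 37 °C, 5% CO2) exposed to various concentrations for 24 h. Whole-cell lysate in RIPA buffer with protease inhibitors, 10% SDS-PAGE, Nrf2 immunoblot, chemiluminescence, densitometry normalized to β-actin. At least duplicate cultures, averaged, fold of untreated control ± SEM.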

[8] = Cytotoxicity against mouse CATH.a cells assessed as cell viability at 0.1 to 2 uM after 72 hrs by LDH activity assay; type: cell-based
Procedure, shortened: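 Seeded at 2.4 × 10⁴ CATH.a cells/well and exposed to the agent alone for 72 h. LDH in culture medium measured with 0.26 mM NADH, 2.87 mM pyruvate in 100 mM potassium phosphate pH 7.4; absorbance at 340 nm followed 5 min at 2 s intervals, room temperature. Duplicate cultures minimum; % untreated control ± SEM.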

[9] = tested on: Mus musculus; test: (§3) Inhibition of motor deficits in MPTP-induced C57Bl/6 mouse parkinson's disease model assessed as number of successful steps taken on the apparatus at 10 mg/kg/day, po for 3 days administered first dose at 24 hrs prior to first injection of 4X 20 mg/kg, ip MPTP challenge by vertical grid test (reference value: 75.4 +/-6.2%); type: functional; parameters: scale not given: the % may be the effect or the level left
[10] = tested on: Mus musculus; test: as §3, with “total time” for “number of successful steps”, “grid” for “the”, “34.8 +/-5.4s)” for “75.4 +/-6.2%)”; type: functional
[11] = tested on: Mus musculus; test: Inhibition of motor deficits in MPTP-induced C57Bl/6 mouse parkinson's disease model assessed as improvement in postural balance at 10 mg/kg/day, po for 3 days administered first dose at 24 hrs prior to first injection of 4X 20 mg/kg, ip MPTP challenge measured 6 days after last MPTP injection by hind-limb test; type: functional, organism-based
Procedure, shortened: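 C57Bl/6 males (n = 10/group), 10 mg/kg/day po for 3 days in N-methyl-2-pyrrolidone/20% Tween 80 saline. MPTP 4 × 20 mg/kg ip at 2 h intervals, begun 24 h after first dose. Six days after last MPTP injection, mice suspended by tail and hindlimb position scored 0−4. Mean ± SEM.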

[12] = tested on: Mus musculus; test: Neuroprotective activity against MPTP-induced neurodegeneration in C57Bl/6 mouse parkinson's disease model assessed as increase in DAergic fibers in striatum at 10 mg/kg/day, po for 3 days administered first dose at 24 hrs prior to first injection of 4X 20 mg/kg, ip MPTP challenge measured 7 days after first MPTP injection by immunohistochemistry; type: functional, organism-based
Procedure, shortened: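 Male C57Bl/6 mice (23−25 g, n = 10/group) dosed orally at 10 mg/kg/day for 3 days, vehicle N-methyl-2-pyrrolidone and 20% Tween 80 in saline. MPTP 4 × 20 mg/kg ip 2 h apart, starting 24 h after first oral dose. Perfusion-fixed 7 days after first MPTP; TH immunostaining, nigral cells counted and striatal fibers densitometered on five sections each, 80 μm apart. Expressed as % vehicle control ± SEM.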

[13] = molecular target: T1, Nuclear factor erythroid 2-related factor 2 (Mus musculus); test: Induction of Nrf2-dependent GCLC gene expression in mouse CATH.a cells at 0.1 uM after 6 hrs by RT-PCR analysis; type: cell-based; procedure, shortened: as §1
[14] = molecular target: T1, Nuclear factor erythroid 2-related factor 2 (Mus musculus); test: Induction of Nrf2-dependent GCLM protein expression in mouse CATH.a cells at 0.1 uM after 24 hrs by western blot analysis; type: cell-based; procedure, shortened: as §2
[15] = molecular target: T1, Nuclear factor erythroid 2-related factor 2 (Mus musculus); test: Induction of Nrf2-dependent NQO1 gene expression in mouse CATH.a cells at 0.1 uM after 6 hrs by RT-PCR analysis; type: cell-based; procedure, shortened: as §1
[16] = organism: Mus musculus; test: Neuroprotection against BH4-induced mouse CATH.a cell death assessed as cell viability at >0.1 uM treated for 20 hrs prior to BH4 challenge for 24 hrs by LDH activity assay; type: functional
Procedure, shortened: (§4)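 CATH.a cells at 2.4 × 10⁴/well given graded concentrations for 20 h, then 200 μM BH4 for an additional 24 h. Medium LDH activity from NADH oxidation with pyruvate, pH 7.4, read at 340 nm over 5 min. At least duplicate cultures, % untreated control ± SEM, compared against BH4-treated group.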

[17] = organism: Mus musculus; test: Neuroprotection against BH4-induced mouse CATH.a cell death assessed as cell viability at 0.1 uM treated for 20 hrs prior to BH4 challenge for 24 hrs by LDH activity assay; type: functional; procedure, shortened: as §4
[18] = molecular target: T1, Nuclear factor erythroid 2-related factor 2 (Mus musculus); test: Induction of Nrf2-dependent GCLC protein expression in mouse CATH.a cells after 24 hrs by western blot analysis; type: cell-based; procedure, shortened: as §2
[19] = molecular target: T1, Nuclear factor erythroid 2-related factor 2 (Mus musculus); test: Induction of Nrf2-dependent GCLM protein expression in mouse CATH.a cells after 24 hrs by western blot analysis; type: cell-based; procedure, shortened: as §2

fold change (FC) [1]: 2.56
fold change (FC) [2]: 1.41
fold change (FC) [3]: 3
fold change (FC) [4]: 5.67
fold change (FC) [5]: 1.95
Activity [6]: Dose-dependent effect
Activity [7]: Active
Activity [13]: inactive
Activity [14]: inactive
Activity [15]: inactive
Activity [18]: Dose-dependent effect
Activity [19]: Dose-dependent effect
SMILES: COc1ccccc1S(=O)(=O)/C=C/c1ccccc1Cl
Activity [8]: Non-toxic
Activity [9]: 96.9%
Time [10]: 10.3 s
inhibition [11]: Active
Activity [12]: Active
Activity [16]: Active
Activity [17]: Active
